Test results reported in ChEMBL document CHEMBL1629686, “Substrate selectivity and a novel role in inhibitor discrimination by residue 237 in the KPC-2 beta-lactamase” (Antimicrob Agents Chemother, 2010).

Tests used:
Klebsiella pneumoniae [1] = experiment: Activity of Klebsiella pneumoniae 1534 beta-lactamase KPC-2 T237S mutant by spectrophotometric analysis
How it was run: (§1)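 Purified KPC-2 variant enzymes (periplasmic lysate from E. coli, preparative isoelectric focusing). Hydrolysis followed by diode-array spectrophotometry in 10 mM PBS, pH 7.4, room temperature. Enzyme at 10 nM with substrate in molar excess for pseudo-first-order conditions. Vmax and Km came from a nonlinear least-squares Michaelis-Menten fit.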

Klebsiella pneumoniae [2] = experiment: Ratio of Kcat/Km for Klebsiella pneumoniae 1534 beta-lactamase KPC-2 T237S mutant by spectrophotometric analysis; how it was run: as §1
Klebsiella pneumoniae [3] = experiment: Activity of Klebsiella pneumoniae 1534 beta-lactamase KPC-2 T237A mutant by spectrophotometric analysis; how it was run: as §1
Klebsiella pneumoniae [4] = experiment: Ratio of Kcat/Km for Klebsiella pneumoniae 1534 beta-lactamase KPC-2 T237A mutant by spectrophotometric analysis; how it was run: as §1
Klebsiella pneumoniae [5] = experiment: Selectivity index, Ratio of Kcat/Km for Klebsiella pneumoniae 1534 beta-lactamase KPC-2 T237S mutant to ratio of Kcat/Km for Klebsiella pneumoniae 1534 beta-lactamase KPC-2 by spectrophotometric analysis
How it was run: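 Kinetics used purified enzymes in 10 mM PBS, pH 7.4, room temperature, with 10 nM enzyme and substrate in excess. Km and Vmax came from a Michaelis-Menten fit. kcat/Km of the variant was compared with wild type as ΔΔG = −RT ln of the kcat/Km ratio.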

Klebsiella pneumoniae [6] = experiment: Activity of Klebsiella pneumoniae 1534 beta-lactamase KPC-2 T237E mutant by spectrophotometric analysis; how it was run: as §1
Klebsiella pneumoniae [7] = experiment: Ratio of Kcat/Km for Klebsiella pneumoniae 1534 beta-lactamase KPC-2 T237E mutant by spectrophotometric analysis; how it was run: as §1

**Q.** `O=C(Cc1cccs1)N[C@@H]1C(=O)N2C(C(=O)O)=C(/C=C/c3ccc([N+](=O)[O-])cc3[N+](=O)[O-])CS[C@H]12` was tested. Which Km (Klebsiella pneumoniae [1]) did it give?
**A.** 5 µM

**Q.** What about the kcat (Klebsiella pneumoniae [1]) of the same molecule?
**A.** 50 s⁻¹

**Q.** And the kcat/Km (Klebsiella pneumoniae [2])?
**A.** 10 µM⁻¹ s⁻¹

**Q.** And the Km (Klebsiella pneumoniae [3])?
**A.** 15 µM

**Q.** And the kcat (Klebsiella pneumoniae [3])?
**A.** 191 s⁻¹

**Q.** What about the kcat/Km (Klebsiella pneumoniae [4]) of the same molecule?
**A.** 13 µM⁻¹ s⁻¹

**Q.** What about the fold change (FC) (Klebsiella pneumoniae [5]) of the same molecule?
**A.** 2.7

**Q.** What about the Km (Klebsiella pneumoniae [6]) of the same molecule?
**A.** 167 µM

**Q.** What about the kcat (Klebsiella pneumoniae [6]) of the same molecule?
**A.** 92 s⁻¹

**Q.** What about the kcat/Km (Klebsiella pneumoniae [7]) of the same molecule?
**A.** 0.6 µM⁻¹ s⁻¹
